Tests used:
[1] = test system: Mus musculus; test: Peak antinociceptive potency of compound, 20 min after intracerebro ventricular administration into mice; type: functional
Outline: (§1)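 Male Swiss–Webster mice, tail-flick antinociception. Compounds given icv, iv or po, with ED50 taken at peak effect. Some ED50s were estimated from two dose levels. Where drug was insufficient, an approximate range was based on one dose level.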

[2] = test system: Mus musculus; test: Peak antinociceptive potency of compound, 20 min after intravenous administration into mice; type: functional; outline: as §1
[3] = test system: Mus musculus; test: Peak antinociceptive potency of compound, 60 min after peroral administration into mice; type: functional; conditions: po, 1 h; outline: as §1
[4] = (§2) Potency against opioid receptor relative to morphine; type: functional
Outline: (§3)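 Guinea pig ileal longitudinal muscle, electrically stimulated twitch. Agonist potency taken as IC50 for twitch inhibition and as potency ratio relative to morphine (morphine = 1). Values are means ± SE, with number of experiments.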

[5] = molecular target: T1, Opioid receptors; mu/kappa/delta (Homo sapiens, UniProt P41145+P41143+P35372); test: Opioid receptor agonistic potency in guinea pig ileal longitudinal muscle(GPI) preparation; type: functional, Cavia porcellus; conditions: target entry is the homologue from another species; outline: as §3
T1 sequence (P35372 whole entry, looked up): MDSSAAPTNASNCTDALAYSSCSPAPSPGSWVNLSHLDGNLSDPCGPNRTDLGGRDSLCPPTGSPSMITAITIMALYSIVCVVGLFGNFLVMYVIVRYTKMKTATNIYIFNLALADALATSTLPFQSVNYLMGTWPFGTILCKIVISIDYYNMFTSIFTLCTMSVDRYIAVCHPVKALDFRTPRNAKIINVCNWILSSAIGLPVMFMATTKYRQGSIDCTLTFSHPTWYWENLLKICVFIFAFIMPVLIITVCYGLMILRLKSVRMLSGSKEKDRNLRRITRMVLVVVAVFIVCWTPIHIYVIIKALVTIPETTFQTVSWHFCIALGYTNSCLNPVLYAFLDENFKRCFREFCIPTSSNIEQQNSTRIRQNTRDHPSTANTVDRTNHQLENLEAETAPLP
T1 sequence (P41143 whole entry, looked up): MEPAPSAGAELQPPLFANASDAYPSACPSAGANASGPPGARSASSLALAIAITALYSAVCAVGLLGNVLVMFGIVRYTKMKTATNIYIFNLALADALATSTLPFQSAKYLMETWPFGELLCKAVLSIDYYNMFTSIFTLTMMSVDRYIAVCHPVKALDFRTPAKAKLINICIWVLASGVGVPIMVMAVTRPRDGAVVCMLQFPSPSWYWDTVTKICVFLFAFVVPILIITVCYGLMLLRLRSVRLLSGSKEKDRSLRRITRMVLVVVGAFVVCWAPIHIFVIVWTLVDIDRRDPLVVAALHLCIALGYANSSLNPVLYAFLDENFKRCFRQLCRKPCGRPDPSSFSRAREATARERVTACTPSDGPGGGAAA
T1 sequence (P41145 whole entry, looked up): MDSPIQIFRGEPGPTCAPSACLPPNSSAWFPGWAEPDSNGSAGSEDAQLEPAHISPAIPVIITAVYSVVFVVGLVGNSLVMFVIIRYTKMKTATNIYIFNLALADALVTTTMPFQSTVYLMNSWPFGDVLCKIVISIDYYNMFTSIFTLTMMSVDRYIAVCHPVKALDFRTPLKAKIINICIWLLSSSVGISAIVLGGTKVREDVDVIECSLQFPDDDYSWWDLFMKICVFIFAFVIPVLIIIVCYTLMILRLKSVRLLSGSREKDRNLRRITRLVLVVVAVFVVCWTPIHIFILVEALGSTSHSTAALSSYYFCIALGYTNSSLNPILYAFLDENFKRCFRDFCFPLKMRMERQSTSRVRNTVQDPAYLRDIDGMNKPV

[6] = organism: Cavia porcellus; test: Antagonistic activity against morphine in guinea pig ileal longitudinal muscle(GPI) preparation; type: functional, Muscle tissue
Outline: (§4)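 Guinea pig ileal longitudinal muscle, electrically stimulated twitch. Antagonism measured against morphine. Ke = [antagonist]/(IC50 ratio − 1); the IC50 ratio is morphine IC50 with antagonist over its control IC50 in the same preparation. Values are means ± SE, with number of experiments.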

[7] = organism: Cavia porcellus; test: Maximum percent inhibition of electrically stimulated twitch in guinea pig ileal longitudinal muscle(GPI) preparation; type: functional; conditions: Muscle tissue
Outline: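 Guinea pig ileal longitudinal muscle, electrically stimulated. Maximum percent inhibition of the twitch determined at 1 μM. Values are means ± SE, with number of experiments.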

[8] = test system: Mus musculus; test: Peak antinociceptive potency of compound, 40 min after intracerebro ventricular administration nto mice; type: functional; outline: as §1
[9] = test system: Mus musculus; test: Peak antinociceptive potency of compound, 40 min after intravenous administration into mice; type: functional; outline: as §1
[10] = organism: Cavia porcellus; test: Antagonistic activity against morphine in guinea pig ileal longitudinal muscle(GPI) preparation; Agonism was too strong to test for antagonism; type: functional; conditions: Muscle tissue, filed as agonist; outline: as §4
[11] = test system: Mus musculus; test: Antagonistic potency, 60 min after intracerebro ventricular administration of compound (0.01n mol), in mice (tail flick assay); type: functional; conditions: central, 1 h
Outline: (§5)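 Male Swiss–Webster mice, tail-flick antinociception. Morphine given sc and tested 30 min after injection. Antagonist given icv (0.01 nmol), iv (18.3 μmol/kg) or po (91.7 μmol/kg), timed so both drugs were at peak (antagonist peaks 60, 90 and 120 min).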

[12] = test system: Mus musculus; test: Antagonistic potency, 90 min after […] administration of compound (18.3 u mol/kg), in mice (tail flick assay); type: functional; conditions: 1.5 h; outline: as §5
[13] = test system: Mus musculus; test: Dose required to produce equivalent antagonism of morphine activity after peroral administration of compound; type: functional
Outline: (§6)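 Mouse tail-flick assay against sc morphine. Antagonist dosed icv, iv or po. Equiactive dose calculated as the dose required to double the morphine ED50, [dose/(DR − 1)]. icv doses were also expressed per kg body weight.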

[14] = test system: Mus musculus; test: Peak effect of agonistic potency 10 min after intracerebro ventricular administration, in mice (acetic acid writhing assay); type: functional
Outline: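 Mouse acetic acid writhing assay. Compound given icv or po. […] Expressed as nmol/mouse (icv) or […] (po).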

[15] = Antagonistic potency, 120 min after […] administration of compound (91.7 u mol/kg), in mice (tail flick assay); type: functional; outline: as §5
[16] = Antagonistic potency, 90 min after intravenous administration of compound (18.3 u mol/kg), in mice (tail flick assay); type: functional; outline: as §5
[17] = Antagonistic potency,60 min after intracerebro ventricular administration of compound ([…]), in mice (tail flick assay); type: functional; outline: as §5
[18] = test system: Mus musculus; test: Dose required to produce equivalent antagonism of morphine activity after intravenous administration of compound; type: functional; outline: as §6
[19] = test system: Mus musculus; test: Antagonistic potency, 120 min after […] administration of compound (91.7u mol/kg), in mice (tail flick assay); type: functional; conditions: 2 h; outline: as §5
[20] = test system: Mus musculus; test: Peak antinociceptive potency of compound, 40 min after intracerebro ventricular administration into mice; type: functional; outline: as §1
[21] = molecular target: T1, Opioid receptors; mu/kappa/delta; test: as §2; type: functional; conditions: Cavia porcellus; outline: as §3

CN1CC[C@]23c4c5ccc(O)c4O[C@H]2C(NC(=O)/C=C\C(=O)O)CC[C@@]3(O)[C@H]1C5 (some centres not stated)
ED50 [1]: 0.17 nM mouse-1 | ED50 [2]: 11 µmol/kg | ED50 [3]: 20 µmol/kg | Ratio [4]: 2.6 | IC50 [5]: 39 nM

O=C(O)CNC1CC[C@@]2(O)[C@H]3Cc4ccc(O)c5c4[C@@]2(CCN3CC2CC2)[C@H]1O5 (some centres not stated)
Ke [6]: 24.4 nM | IC50 [7]: 37 nM

O=C(O)/C=C/C(=O)NC1CC[C@@]2(O)[C@H]3Cc4ccc(O)c5c4[C@@]2(CCN3CC2CC2)[C@H]1O5 (some centres not stated)
Ke [6]: 8.4 nM | IC50 [7]: 6 nM

O=C(O)COCC(=O)NC1CC[C@@]2(O)[C@H]3Cc4ccc(O)c5c4[C@@]2(CCN3CC2CC2)[C@H]1O5 (some centres not stated)
Ke [6]: 6.2 nM | IC50 [7]: 38 nM

O=C(O)CCCC(=O)NC1CC[C@@]2(O)[C@H]3Cc4ccc(O)c5c4[C@@]2(CCN3CC2CC2)[C@H]1O5 (some centres not stated)
Ke [6]: 28 nM | IC50 [7]: 41 nM

O=C(O)CCC(=O)NC1CC[C@@]2(O)[C@H]3Cc4ccc(O)c5c4[C@@]2(CCN3CC2CC2)[C@H]1O5 (some centres not stated)
Ke [6]: 24.8 nM | IC50 [7]: 56 nM

CN1CC[C@]23c4c5ccc(O)c4O[C@H]2C(NC(=O)CCC(=O)O)CC[C@@]3(O)[C@H]1C5 (some centres not stated)
ED50 [8]: 0.27 nM mouse-1 | ED50 [9]: 9.8 µmol/kg | ED50 [3]: 30.3 µmol/kg | Ratio [4]: 1.6 | IC50 [5]: 144 nM

NC(CC(=O)O)C(=O)NC1CC[C@@]2(O)[C@H]3Cc4ccc(O)c5c4[C@@]2(CCN3CC2CC2)[C@H]1O5 (some centres not stated)
Ke [10]: Agonism was too strong to test for antagonism | ED50 [11]: 58 µmol/kg | ED50 [12]: 168 µmol/kg | Dose [13]: 45.85 µM/kg | ED50 [14]: 0.024 nM mouse-1 | Dose ratio [15]: 3 | Dose ratio [16]: 12.2 | Dose ratio [17]: 4.2 | IC50 [7]: 7.4 nM | Dose [18]: 1.63 µM/kg | ED50 [19]: 41.4 µmol/kg

CN1CC[C@]23c4c5ccc(O)c4O[C@H]2C(NC(=O)C(N)CC(=O)O)CC[C@@]3(O)[C@H]1C5 (some centres not stated)
ED50 [1]: 1110.44 nM mouse-1 | ED50 [9]: < 20 µmol/kg | Ratio [4]: 6.1 | IC50 [5]: 31 nM

CN1CC[C@]23c4c5ccc(O)c4O[C@H]2C(NC(=O)/C=C/C(=O)O)CC[C@@]3(O)[C@H]1C5 (some centres not stated)
Ratio [4]: 1.5 | IC50 [5]: 130 nM

CN1CC[C@]23c4c5ccc(O)c4O[C@H]2C(NC(=O)COCC(=O)O)CC[C@@]3(O)[C@H]1C5 (some centres not stated)
ED50 [20]: 0.25 nM mouse-1 | ED50 [9]: < 20 µmol/kg | ED50 [3]: > 25 µmol/kg | Ratio [21]: 3.1 | IC50 [5]: 27 nM
